Three molecules from ChEMBL document CHEMBL3120128, “Evaluation of intestinal permeability of vicenin-2 and lychnopholic acid from Lychnophora salicifolia (Brazilian arnicão) using Caco-2 cells” (J Nat Prod, 2014) can be followed below.

Data set [1] concerns Caco-2. Put plainly: Cytotoxicity against human Caco2 cells at 50 to 200 uM relative to control. Type of data set: cell-based. As to conditions: caco-2, 200 µM; call rule not given here. Summed up:
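Toxicity judged from TEER of Caco-2 monolayers, measured with an epithelial voltohmmeter before and after exposure. Compared against control monolayers in transport medium without compound.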

Data set [2] relates to Caco-2. Put plainly: Apparent permeability from basolateral to apical side in human Caco2 cells in HBSS medium at 50 uM by HPLC-DAD analysis. The conditions noted are these: caco-2, 50 µM. Type of data set: ADME, cell-based. On the technique in general: Passage across Caco-2 layers is used to estimate intestinal permeability.
Data set [3] relates to Caco-2. Put plainly: Apparent permeability from apical to basolateral side in human Caco2 cells in HBSS medium at 50 uM by HPLC-DAD analysis. Type of data set: ADME, cell-based. As to conditions: caco-2, 50 µM.
Data set [4] deals with Caco-2. Put plainly: Apparent permeability from basolateral to apical side in human Caco2 cells in glucose free medium at 50 uM at pH 6.0 in apical side and pH 7.4 at basolateral side by HPLC-DAD analysis. Type of data set: ADME, cell-based. The conditions noted are these: caco-2, pH 6, 50 µM.
The subject of data set [5] is Caco-2. Put plainly: Apparent permeability from apical to basolateral side in human Caco2 cells in glucose free medium at 50 uM at pH 6.0 in apical side and pH 7.4 at basolateral side by HPLC-DAD analysis. The format is ADME, cell-based. As to conditions: caco-2, pH 6, 50 µM.
Data set [6] deals with Caco-2. Put plainly: Apparent permeability from basolateral to apical side in human Caco2 cells in glucose free medium at 50 uM at pH 7.4 by HPLC-DAD analysis. The conditions noted are these: caco-2, pH 7.4, 50 µM. Type of data set: ADME, cell-based.
Data set [7] has as its system Caco-2. Put plainly: Apparent permeability from apical to basolateral side in human Caco2 cells in glucose free medium at 50 uM at pH 7.4 by HPLC-DAD analysis. Type of data set: ADME, cell-based. The conditions noted are these: caco-2, pH 7.4, 50 µM.
Data set [8] deals with Caco-2. Put plainly: Apparent permeability from basolateral to apical side in human Caco2 cells in low glucose medium at 50 uM at pH 7.4 by HPLC-DAD analysis. The format is ADME, cell-based. As to conditions: caco-2, pH 7.4, 50 µM.
The subject of data set [9] is Caco-2. The data set is described as follows: Apparent permeability from apical to basolateral side in human Caco2 cells in low glucose medium at 50 uM at pH 7.4 by HPLC-DAD analysis. The format is ADME, cell-based. As to conditions: caco-2, pH 7.4, 50 µM.
For data set [10], the system named is Caco-2. Put plainly: Apparent permeability from basolateral to apical side in human Caco2 cells in glucose rich medium at 50 to 100 uM at pH 7.4 by HPLC-DAD analysis. The format is ADME, cell-based. As to conditions: caco-2, pH 7.4, 100 µM.
The subject of data set [11] is Caco-2. Put plainly: Apparent permeability from apical to basolateral side in human Caco2 cells in glucose rich medium at 50 to 100 uM at pH 7.4 by HPLC-DAD analysis. Type of data set: ADME, cell-based. As to conditions: caco-2, pH 7.4, 100 µM.
Data set [12] can be described thus: Lipophilicity, log P of the compound by micellar chromatography. Type of data set: physicochemical.
A short description of data set [13]: Stability of the compound at 25 degC by HPLC-DAD analysis. Type of data set: physicochemical.
The subject of data set [14] is Caco-2. The data set is described as follows: Apparent permeability from apical to basolateral side in human Caco2 cells in glucose rich medium at 50 to 100 uM at pH 7.4 by HPLC-DAD analysis. As to conditions: caco-2, pH 7.4, 100 µM.
Data set [15] in a line: Efflux ratio of apparent permeability from basolateral to apical side to apical to basolateral side in human Caco2 cells at 25 uM at pH 7.4 by HPLC-DAD analysis. The format is ADME, cell-based. The conditions noted are these: Caco-2, pH 7.4. Summed up:
(§1)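 Glucose-rich transport medium (25 mM glucose), pH 7.4 in both apical and basolateral compartments, donor concentration 25 or 50 μM. Papp = (ΔQ/Δt)/(A·C0), from the linear appearance rate on the receiver side. Ratios are calculated as Papp A→B/Papp B→A and Papp B→A/Papp A→B.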

The test system of data set [16] is Caco-2. The data set is described as follows: Efflux ratio of apparent permeability from apical to basolateral side to basolateral to apical side in human Caco2 cells at 25 uM at pH 7.4 by HPLC-DAD analysis. Type of data set: ADME, cell-based. As to conditions: caco-2, pH 7.4, 25 µM. In a few lines:
as §1

Data set [17] is described as follows: Apparent permeability from basolateral to apical side in human Caco2 cells at 25 uM at pH 7.4 by HPLC-DAD analysis. Type of data set: ADME, cell-based. The conditions noted are these: Caco-2, pH 7.4.
Data set [18] in a line: Apparent permeability from apical to basolateral side in human Caco2 cells at 25 uM at pH 7.4 after 30 mins by HPLC-DAD analysis. As to conditions: Caco-2, pH 7.4. Type of data set: ADME, cell-based.
The nature of data set [19]: Efflux ratio of apparent permeability from basolateral to apical side to apical to basolateral side in human Caco2 cells at 50 uM at pH 7.4 by HPLC-DAD analysis. The format is ADME, cell-based. The conditions noted are these: Caco-2, pH 7.4. In a few lines:
as §1

Data set [20] relates to Caco-2. The data set is described as follows: Efflux ratio of apparent permeability from apical to basolateral side to basolateral to apical side in human Caco2 cells at 50 uM at pH 7.4 by HPLC-DAD analysis. The format is ADME, cell-based. As to conditions: caco-2, pH 7.4, 50 µM. Summed up:
as §1

The nature of data set [21]: Apparent permeability from basolateral to apical side in human Caco2 cells at 50 uM at pH 7.4 by HPLC-DAD analysis. The format is ADME, cell-based. As to conditions: Caco-2, pH 7.4.
A short description of data set [22]: Apparent permeability from apical to basolateral side in human Caco2 cells at 50 uM at pH 7.4 after 30 mins by HPLC-DAD analysis. Type of data set: ADME, cell-based. As to conditions: Caco-2, pH 7.4.
Data set [23] has as its system Caco-2. The data set is described as follows: Cellular uptake in human Caco2 cells. The format is ADME, cell-based.
In data set [24] the test system is Caco-2. Put plainly: Apparent permeability from basolateral to apical side in human Caco2 cells in glucose free medium at 25 uM at pH 6.0 in apical side and pH 7.4 at basolateral side by HPLC-DAD analysis. The format is ADME, cell-based. As to conditions: caco-2, pH 6, 25 µM.
Data set [25] relates to Caco-2. Put plainly: Apparent permeability from apical to basolateral side in human Caco2 cells in glucose free medium at 25 uM at pH 6.0 in apical side and pH 7.4 at basolateral side by HPLC-DAD analysis. The conditions noted are these: caco-2, pH 6, 25 µM. Type of data set: ADME, cell-based.

With `O=c1cc(-c2ccc(O)cc2)oc2c([C@@H]3O[C@H](CO)[C@@H](O)[C@H](O)[C@H]3O)c(O)c([C@@H]3O[C@H](CO)[C@@H](O)[C@H](O)[C@H]3O)c(O)c12`, the Activity result in the data set with Caco-2 [1] is reported as “Non-toxic”. The permeability result in the data set on Caco-2 [2], in the data set on Caco-2 [3], in the data set with Caco-2 [4], in the data set with Caco-2 [5], with Caco-2 [6] and with Caco-2 [7] was “impermeable” throughout. The permeability entry in the data set with Caco-2 [8], in the data set with Caco-2 [9], with Caco-2 [10], with Caco-2 [11] and with Caco-2 [14] was “impermeable” in each case. In addition, the logP (in general, the decadic logarithm of the partition coefficient of the neutral form, usually between octanol and water) in [12] was -4.31. In data set [13], this molecule came in with a Stability of 99%.

For `C=C1CC/C=C(/C(=O)O)C[C@H](O)[C@@H]2[C@@H]1CC2(C)C`, in the data set on Caco-2 [1], the Activity result is “Non-toxic”. Also, the efflux ratio – broadly, a quotient of directional permeabilities that is used to spot active efflux – at 25 µM in data set [15] was 0.94. In addition, the Ratio with Caco-2 [16] is on record as 1.06; in the data set on Caco-2 [20] it was 0.97. Besides, the Papp B→A (commonly how fast a substance crosses the layer from the basolateral side) at 25 µM in [17] was 4.41 ×10⁻⁶ cm/s. The Papp A→B – broadly, how fast a substance crosses the layer from the apical side – at 0.5 h, 25 µM in data set [18] stood at 4.68 ×10⁻⁶ cm/s. For the same molecule, the efflux ratio at 50 µM in data set [19] is 1.02. The Papp B→A at 50 µM in data set [21] was found to be 4.17 ×10⁻⁶ cm/s. Besides, in data set [22], the Papp A→B at 0.5 h, 50 µM was 4.07 ×10⁻⁶ cm/s. The Stability in [13] was 98%.

For the molecule `O=c1cc(-c2ccc(O)cc2)oc2cc(O)cc(O)c12` [APIGENIN], the Drug uptake result in the data set with Caco-2 [23] is on record as “Active”. Also, the permeability entry in the data set with Caco-2 [24] and in the data set on Caco-2 [25] was “impermeable” throughout.
